Where two headings read alike, the source gives them in different places.
Legend:
[1] = test system: wild type AeSCP-2 denatured in 6.5 M guanidine hydrochloride; test: Intrinsic tryptophan fluorescence, denatured protein negative control; assay type: binding, Aedes aegypti; conditions: Fig. 6B
Outline: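 Negative control: recombinant AeSCP-2 denatured in 6.5 M guanidine-HCl in 50 mM Tris-HCl, pH 7.4, scanned with and without inhibitor. Excitation at 280 nm; emission read 320–390 nm. Buffer and inhibitor-alone spectra were subtracted to give difference spectra.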

wild type AeSCP-2 [2] = biological target: T1, wild type AeSCP-2 (Aedes aegypti, UniProt Q86PR3); assay type: binding; conditions: 50 µM SCPI; wild type AeSCP-2 at 10 µM; Fig. 6A
T1 sequence (Q86PR3 1-110): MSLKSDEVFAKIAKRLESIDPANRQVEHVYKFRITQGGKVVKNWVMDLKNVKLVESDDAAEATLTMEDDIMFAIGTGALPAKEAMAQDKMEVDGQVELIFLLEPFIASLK
Outline: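 Intrinsic Trp (single residue, W44) fluorescence of purified recombinant native AeSCP-2, with and without SCP-2 inhibitor. Run in 100 µL of 50 mM Tris-HCl, pH 8.0, at 25 °C. Excitation at 280 nm; emission scanned 320–390 nm. Difference spectra were made by subtracting buffer and inhibitor-alone spectra.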

AeSCP-2 [3] = biological target: T2, AeSCP-2 (Aedes aegypti, UniProt Q86PR3); conditions: read-out: IC50 (suppression of NBD-cholesterol binding); cited from earlier work
T2 sequence (Q86PR3 1-110): T1 sequence (Q86PR3 1-110)

AeSCP-2 M90L mutant [4] = biological target: T3, AeSCP-2 M90L mutant (Aedes aegypti, UniProt Q86PR3, M90L); assay type: binding; conditions: Fig. 6D
AeSCP-2 F9W/W44F mutant [5] = biological target: T4, AeSCP-2 F9W/W44F mutant (Aedes aegypti, UniProt Q86PR3, F9W/W44F); assay type: binding; conditions: Fig. 6C
Aag-2 cells = assay type: cell-based, Aedes aegypti; conditions: for Incorporation of [3H]cholesterol: Fig. 4; for Incorporation of [3H]palmitic acid: Fig. 5
AeSCP-2 W44E mutant [6] = biological target: T5, AeSCP-2 W44E mutant (Aedes aegypti, UniProt Q86PR3, W44E); test: NBD-cholesterol binding to recombinant AeSCP-2 mutant
AeSCP-2 wild-type = biological target: T6, AeSCP-2 wild-type (Aedes aegypti, UniProt Q86PR3); test: NBD-cholesterol binding to recombinant AeSCP-2; conditions: wt; 0.5 µM NBD-cholesterol, protein 0.01 to 10 µM; mean (standard deviation)
T6 sequence (Q86PR3 1-110): T1 sequence (Q86PR3 1-110)

AeSCP-2 Y30A mutant [7] = biological target: T7, AeSCP-2 Y30A mutant (Aedes aegypti, UniProt Q86PR3, Y30A); test: NBD-cholesterol binding to recombinant AeSCP-2 mutant
AeSCP-2 F105W mutant [8] = biological target: T8, AeSCP-2 F105W mutant (Aedes aegypti, UniProt Q86PR3, F105W); test: as above; conditions: 0.5 µM NBD-cholesterol, protein 0.01 to 10 µM, mean (standard deviation)
AeSCP-2 M90L mutant [9] = biological target: T3, AeSCP-2 M90L mutant; test: as above
AeSCP-2 F9W/W44F mutant [10] = biological target: T4, AeSCP-2 F9W/W44F mutant; test: as above
AeSCP-2 F32W mutant [11] = biological target: T9, AeSCP-2 F32W mutant (Aedes aegypti, UniProt Q86PR3, F32W); test: as above; conditions: 0.5 µM NBD-cholesterol, protein 0.01 to 10 µM, mean (standard deviation)
AeSCP-2 F105A mutant = AeSCP-2 F105A mutant (Aedes aegypti, UniProt Q86PR3, F105A); test: as above
AeSCP-2 F32A mutant = AeSCP-2 F32A mutant (Aedes aegypti, UniProt Q86PR3, F32A); test: as above
AeSCP-2 F32W mutant [12] = biological target: T9, AeSCP-2 F32W mutant; test: Ligand competition assay with NBD-cholesterol; assay type: binding
AeSCP-2 Y30A mutant [13] = biological target: T7, AeSCP-2 Y30A mutant; test: Ligand competition assay with NBD-cholesterol; assay type: binding
wild type AeSCP-2 [14] = biological target: T1, wild type AeSCP-2; test: Ligand competition assay with NBD-cholesterol; assay type: binding
AeSCP-2 M90L mutant [15] = biological target: T3, AeSCP-2 M90L mutant; test: Ligand competition assay with NBD-cholesterol; assay type: binding
AeSCP-2 W44E mutant [16] = biological target: T5, AeSCP-2 W44E mutant; test: Ligand competition assay with NBD-cholesterol; assay type: binding
AeSCP-2 F105W mutant [17] = biological target: T8, AeSCP-2 F105W mutant; test: Ligand competition assay with NBD-cholesterol; assay type: binding
AeSCP-2 W44A mutant = AeSCP-2 W44A mutant (Aedes aegypti, UniProt Q86PR3, W44A); test: Ligand competition assay with NBD-cholesterol; assay type: binding
AeSCP-2 [18] = biological target: T2, AeSCP-2; test: Initial ligand competition assay; assay type: binding; conditions: Fig. 1; NBD-cholesterol 1.25 µM, competitive ligand 0.005 to 5 µM
[19] = within the lipid bilayer; cited from earlier work
recombinant AeSCP-2 = conditions: radiolabelled cholesterol; cited from earlier work

COc1cccc(-n2sc3c(c2=S)-c2cc(Cl)ccc2NC3(C)C)c1 [SCPI-2, 8-chloro-2-(3-methoxyphenyl)-4,4-dimethyl-4,5-dihydroisothiazol[5,4-c]quinoline-1(2H)-thione]
Quenching of tryptophan intrinsic fluorescence, denatured protein [1]: no significant quenching | Effect on tryptophan intrinsic fluorescence signal (wild type AeSCP-2 [2]): significant decrease | IC50 (AeSCP-2 [3]): < 400 nM | Effect on tryptophan intrinsic fluorescence (AeSCP-2 M90L mutant [4]): did not affect | Effect on tryptophan intrinsic fluorescence (AeSCP-2 F9W/W44F mutant [5]): did not affect

Br.CC(=O)Nc1ccc(Nc2nc(-c3ccc(Cl)c(Cl)c3)cs2)cc1 [SCPI-1, N-4-{[4-(3,4-dichlorophenyl)-1,3-thiazol-2-yl]amino}phenyl)aetamide hydrobromide]
IC50 (AeSCP-2 [3]): < 400 nM

[3H]C1C([3H])[C@@]2(C)C(=CC[C@H]3[C@@H]4CC[C@H]([C@H](C)CCCC(C)C)[C@@]4(C)CC[C@@H]32)C[C@H]1O (stereo partly shown) [[^3H]cholesterol, [1,2-^3H (N)]-cholesterol]
Incorporation of [3H]cholesterol (Aag-2 cells; cells over-expressing AeSCP-2 mutants F32A, W44E, M90L, and F105A): did not increase | Incorporation of [3H]cholesterol (Aag-2 cells; cells over-expressing wild type AeSCP-2 vs. empty vector): increased significantly

C[C@H](CNc1ccc([N+](=O)[O-])c2nonc12)[C@H]1CC[C@H]2[C@@H]3CC=C4C[C@@H](O)CC[C@]4(C)[C@H]3CC[C@]12C [NBD-cholesterol, 22-(N-(7-nitrobenz-2-oxa-1,3-diazol-4-yl)amino)-23,24-bisnor-5-cholen-3β-o]
Fold of Kd change (AeSCP-2 W44E mutant [6]; W44E vs. wt): 12.35 | Kd (AeSCP-2 W44E mutant [6]; W44E, 0.5 µM NBD-cholesterol, protein 0.01 to 10 µM, mean (standard deviation)): 4200 nM | Kd (AeSCP-2 wild-type): 340 nM | Fold of Kd change (AeSCP-2 Y30A mutant [7]; Y30A vs. wt): 0.73 | Kd (AeSCP-2 Y30A mutant [7]; Y30A, 0.5 µM NBD-cholesterol, protein 0.01 to 10 µM, mean (standard deviation)): 250 nM | Kd (AeSCP-2 F105W mutant [8]): 1320 nM | Fold of Kd change (AeSCP-2 M90L mutant [9]; M90L vs. wt): 8.09 | Kd (AeSCP-2 M90L mutant [9]; M90L, 0.5 µM NBD-cholesterol, protein 0.01 to 10 µM, mean (standard deviation)): 2750 nM | Fold of Kd change (AeSCP-2 F9W/W44F mutant [10]; F9W/W44F vs. wt): 2.68 | Kd (AeSCP-2 F9W/W44F mutant [10]; F9W/W44F, 0.5 µM NBD-cholesterol, protein 0.01 to 10 µM, mean (standard deviation)): 910 nM | Kd (AeSCP-2 F32W mutant [11]): 4940 nM | Fold of Kd change (AeSCP-2 F105A mutant; F105A vs. wt): 3.38 | Kd (AeSCP-2 F105A mutant; F105A, 0.5 µM NBD-cholesterol, protein 0.01 to 10 µM, mean (standard deviation)): 1150 nM | Fold of Kd change (AeSCP-2 F32A mutant; F32A vs. wt): 18.71 | Kd (AeSCP-2 F32A mutant; F32A, 0.5 µM NBD-cholesterol, protein 0.01 to 10 µM, mean (standard deviation)): 6360 nM

CCCCCCCCCCCCCCCC(=O)O [palmitic acid]
EC50 (AeSCP-2 F32W mutant [12]): 398 nM | EC50 (AeSCP-2 Y30A mutant [13]): 100 nM | EC50 (wild type AeSCP-2 [14]): 348 nM | EC50 (AeSCP-2 M90L mutant [15]): 127 nM | EC50 (AeSCP-2 W44E mutant [16]): 75 nM | EC50 (AeSCP-2 F105W mutant [17]): 175 nM | EC50 (AeSCP-2 W44A mutant): 127 nM | Competition with NBD-cholesterol for binding to AeSCP-2 (AeSCP-2 [18]): also competed with NBD-cholesterol for binding to AeSCP-2

[3H]C(CCCCCC)C([3H])CCCCCCCC(=O)O (stereo not shown) [[^3H]palmitic acid, [9,10-^3H]-palmitic acid]
Incorporation of [3H]palmitic acid (Aag-2 cells; cells transfected with either empty or AeSCP-2 wild type expression vectors): no increase | Incorporation of [3H]palmitic acid (Aag-2 cells; over-expression of AeSCP-2 mutants): did not affect

CC(C)CCC[C@@H](C)[C@H]1CC[C@H]2[C@@H]3CC=C4C[C@@H](O)CC[C@]4(C)[C@H]3CC[C@]12C [cholesterol]
EC50 (AeSCP-2 F32W mutant [12]): 447 nM | flip-flop rate t1/2 [19]: 1 to 2 min | EC50 (AeSCP-2 Y30A mutant [13]): 282 nM | EC50 (wild type AeSCP-2 [14]): 211 nM | Kd (recombinant AeSCP-2): 10 nM | Effect on tryptophan intrinsic fluorescence signal (wild type AeSCP-2 [2]): does not produce a quenching | EC50 (AeSCP-2 F105W mutant [17]): 474 nM | EC50 (AeSCP-2 W44A mutant): 72 nM | Competition with NBD-cholesterol for binding to AeSCP-2 (AeSCP-2 [18]): competed with the NBD-cholesterol for binding to AeSCP-2 in a dose-dependent fashion

CC(C)CCC[C@@H](C)[C@H]1CC[C@H]2C3=CC=C4C[C@@H](O)CC[C@]4(C)[C@H]3CC[C@]12C [7-dehydrocholesterol]
Competition with NBD-cholesterol for binding to AeSCP-2 (AeSCP-2 [18]): did not appear to compete

CC[C@H](CC[C@@H](C)[C@H]1CC[C@H]2[C@@H]3CC=C4C[C@@H](O)CC[C@]4(C)[C@H]3CC[C@]12C)C(C)C [β-sitosterol]
EC50 (AeSCP-2 F32W mutant [12]): 61 nM | EC50 (AeSCP-2 Y30A mutant [13]): 96 nM | EC50 (wild type AeSCP-2 [14]): 142 nM | EC50 (AeSCP-2 M90L mutant [15]): 46 nM | EC50 (AeSCP-2 W44E mutant [16]): 42 nM | EC50 (AeSCP-2 F105W mutant [17]): 83 nM | EC50 (AeSCP-2 W44A mutant): 112 nM | Competition with NBD-cholesterol for binding to AeSCP-2 (AeSCP-2 [18]): also competed with NBD-cholesterol for binding to AeSCP-2

Br.CC(=O)Nc1ccc(Nc2nc(-c3ccc(Cl)c(Cl)c3)cs2)cc1 [SCPI-1]
Quenching of tryptophan intrinsic fluorescence, denatured protein [1]: no significant quenching | Effect on tryptophan intrinsic fluorescence signal (wild type AeSCP-2 [2]): significant decrease | Effect on tryptophan intrinsic fluorescence (AeSCP-2 M90L mutant [4]): still quenched | Effect on tryptophan intrinsic fluorescence (AeSCP-2 F9W/W44F mutant [5]): still quenched
